Results reported in ChEMBL document CHEMBL1149314, “Synthesis of AZT 5'-triphosphate mimics and their inhibitory effects on HIV-1 reverse transcriptase” (J Med Chem, 2004).

Tests used:
[1] = Inhibition of HIV1 reverse transcriptase; parameters: species or system Human immunodeficiency virus 1
How it was run: (§1)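 HIV reverse transcriptase (type B, 66 kDa subunit) at 2 nM with 1 µg/mL primed poly(A) RNA and 5 µM dTTP, in 50 mM Tris-HCl pH 8.1, 6.5 mM MgCl2, 100 mM NaCl and 10 mM DTT. Compounds were tested up to 500 µM final. Reactions were started with enzyme, run 10 min at 37 °C and stopped with EDTA. DNA was read by PicoGreen fluorescence (ex 480/em 538 nm), with no-enzyme or no-dTTP blanks. Percent inhibition was blank-corrected; Ki came from titration fitted to a competitive model.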

[2] = (§2) Stability in fetal calf serum at 500 uM at 37 degC; assay type: ADME, cell-free, Bos taurus; details: cattle, fetal calf serum
How it was run: (§3)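 Fetal calf serum at 10% v/v final, with 500 µM nucleotide mimic in 50 mM Tris-HCl pH 7.4 and 0.1 mM MgCl2, at 37 °C. Timed aliquots were quenched in cold methanol, extracted, dried and run on ion-pair reverse-phase HPLC. Half-life came from remaining parent through 48 h, given as >48 h if over 50% remained; unmodified nucleoside triphosphates were positive controls.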

[3] = system: Human immunodeficiency virus 1; assay: Inhibition of HIV1 reverse transcriptase at 0.5 uM; how it was run: as §1
[4] = system: Serum; assay: as §2; assay type: ADME, cell-free, Bos taurus; details: cattle, serum, 500 µM; how it was run: as §3
[5] = Stability in CEM cell extract; assay type: ADME; details: human, CEM (CCRF-CEM) cell extract
How it was run: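 Clarified lysate of CEM cells (10^7 cells per 100 µL Tris/glycerol/Triton buffer, freeze-thaw lysed) at 50% v/v, with 500 µM nucleotide mimic in 50 mM Tris-HCl pH 7.4 and 0.1 mM MgCl2, at 37 °C. Samples were taken from 0 to 48 h into cold methanol, dried and analysed by ion-pair reverse-phase HPLC. Half-life came from remaining parent, given as >48 h if over 50% remained intact; unmodified NTPs were controls.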

BP(=O)(OC[C@@H]1O[C@H](n2cc(C)c(=O)[nH]c2=O)C[C@H]1N=[N+]=[N-])OP(=O)(O)C(F)(F)P(=O)(O)O (single isomer, unassigned; diastereomer II)
Ki [1]: 4560 nM

BP(=O)(OC[C@@H]1O[C@H](n2cc(C)c(=O)[nH]c2=O)C[C@H]1N=[N+]=[N-])OP(=O)(O)OP(=O)(O)O (single isomer, unassigned; form 2)
half-life at 500 µM [2]: 6 h

BP(=O)(OC[C@@H]1O[C@H](n2cc(C)c(=O)[nH]c2=O)C[C@H]1N=[N+]=[N-])OP(=O)(O)C(F)P(=O)(O)O (single isomer, unassigned; diastereomer IV)
inhibition [3]: 49%

BP(=O)(OC[C@@H]1O[C@H](n2cc(C)c(=O)[nH]c2=O)C[C@H]1N=[N+]=[N-])OP(=O)(O)C(Cl)(Cl)P(=O)(O)O (single isomer, unassigned)
Ki [1]: 93 nM | t1/2 [4]: 45 h

COP(=O)(O)C(F)(F)P(=O)(O)OP(=O)(O)OC[C@@H]1O[C@H](n2cc(C)c(=O)[nH]c2=O)C[C@H]1N=[N+]=[N-]
Ki [1]: 597 nM

BP(=O)(OC[C@@H]1O[C@H](n2cc(C)c(=O)[nH]c2=O)C[C@H]1N=[N+]=[N-])OP(=O)(O)OP(=O)(O)O (single isomer, unassigned; form 1)
Ki [1]: 9.6 nM | t1/2 [4]: 6 h

Cc1cn([C@@H]2C[C@@H](N=[N+]=[N-])[C@H](COP(=S)(S)OP(=O)(O)C(F)(F)P(=O)(O)O)O2)c(=O)[nH]c1=O (stereo partly drawn)
inhibition [3]: 19%

Nc1ncnc2c1ncn2[C@@H]1O[C@H](COP(=O)(O)OP(=O)(O)OP(=O)(O)O)[C@@H](O)[C@H]1O [ADENOSINE TRIPHOSPHATE]
half-life at 500 µM [2]: 2 h

Cc1cn([C@@H]2C[C@@H](N=[N+]=[N-])[C@H](COP(=O)(O)OP(=O)(O)C(F)(F)P(=O)(O)Nc3ccccc3)O2)c(=O)[nH]c1=O
Ki [1]: 254 nM

Cc1cn([C@@H]2C[C@@H](N=[N+]=[N-])[C@H](COP(=O)(O)OP(=O)(O)C(F)(F)P(=O)(O)Oc3ccccc3)O2)c(=O)[nH]c1=O
Ki [1]: 303 nM

Cc1cn([C@H]2C[C@H](N=[N+]=[N-])[C@@H](COP(=O)(O)OP(=O)(O)OP(=O)(O)O)O2)c(=O)[nH]c1=O [ZIDOVUDINE TRIPHOSPHATE]
Ki [1]: 8.4 nM | half-life at 500 µM [2]: 2 h

Cc1cn([C@@H]2C[C@@H](N=[N+]=[N-])[C@H](COP(=O)(O)OP(=O)(O)C(F)(F)P(=O)(O)O)O2)c(=O)[nH]c1=O
Ki [1]: 41 nM

Cc1cn([C@@H]2C[C@@H](N=[N+]=[N-])[C@H](COP(=O)(O)OP(=O)(O)C(F)(F)P(=O)(O)N=[N+]=[N-])O2)c(=O)[nH]c1=O
inhibition [3]: 24%

Cc1cn([C@@H]2C[C@@H](N=[N+]=[N-])[C@H](COP(=O)(O)C(F)(F)P(=O)(O)OP(=O)(O)c3ccccc3)O2)c(=O)[nH]c1=O
inhibition [3]: 11.5%

Cc1cn([C@@H]2C[C@@H](N=[N+]=[N-])[C@H](COP(=O)(O)OP(=O)(O)C(F)(F)P(N)(=O)O)O2)c(=O)[nH]c1=O
Ki [1]: 234 nM

BP(=O)(OC[C@@H]1O[C@H](n2cc(C)c(=O)[nH]c2=O)C[C@H]1N=[N+]=[N-])OP(=O)(O)C(Cl)(Cl)P(=O)(O)O (single isomer, unassigned; diastereomer II)
Ki [1]: 74 nM | half-life at 500 µM [2]: > 48 h | half-life [5]: > 48 h

BP(=O)(OC[C@@H]1O[C@H](n2cc(C)c(=O)[nH]c2=O)C[C@H]1N=[N+]=[N-])OP(=O)(O)C(F)(F)P(=O)(O)O (single isomer, unassigned; diastereomer I)
Ki [1]: 9.5 nM | half-life at 500 µM [2]: > 48 h | half-life [5]: > 48 h

CNP(=O)(O)C(F)(F)P(=O)(O)OP(=O)(O)OC[C@@H]1O[C@H](n2cc(C)c(=O)[nH]c2=O)C[C@H]1N=[N+]=[N-]
Ki [1]: 124 nM

CCNP(=O)(O)C(F)(F)P(=O)(O)OP(=O)(O)OC[C@@H]1O[C@H](n2cc(C)c(=O)[nH]c2=O)C[C@H]1N=[N+]=[N-]
Ki [1]: 415 nM

Cc1cn([C@H]2C[C@H](O)[C@@H](COP(=O)(O)OP(=O)(O)OP(=O)(O)O)O2)c(=O)[nH]c1=O [DEOXYTHYMIDINE_TRIPHOSPHATE]
half-life at 500 µM [2]: 2 h

BP(=O)(OC[C@@H]1O[C@H](n2cc(C)c(=O)[nH]c2=O)C[C@H]1N=[N+]=[N-])OP(=O)(O)C(F)P(=O)(O)O (single isomer, unassigned)
Ki [1]: 27 nM
